# The source made the active and inactive calls. No cut-off for these calls is given here.
# Tests used:
# A549 = assay: Cytotoxicity against human A549/ATCC cells assessed as cell growth at 50 uM by SRB assay; assay type: functional; details: read-out: Activity
# MOLT-4 [1] = assay: Cytotoxicity against human MOLT4 cells assessed as cell growth at 0.05 uM by SRB assay; assay type: functional; details: read-out: Activity
# BT-549 = assay: Cytotoxicity against human BT549 cells assessed as cell growth at 0.5 uM by SRB assay; assay type: functional; details: read-out: Activity
# UACC-257 [2] = assay: Cytotoxicity against human UACC257 cells assessed as cell growth at 0.5 uM by SRB assay; assay type: functional; details: read-out: Activity
# LOX IMVI = assay: Cytotoxicity against human LOXIMVI cells assessed as cell growth at 5 uM by SRB assay; assay type: functional; details: read-out: Activity
# K562 = assay: Induction of DNA double strand breaks in human K562 cells assessed as increase in gamma-H2AX level at 25 uM after 4 hrs by chemiluminescence analysis; assay type: functional, cell-based
# Outline: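 K562 cells (3.4 × 10^5/mL) exposed 4 h at 37 °C to 25 µM drug or DMSO. Lysed in Tris pH 6.7/SDS buffer; 50 µg protein on 14% SDS-PAGE, PVDF blot. Rabbit anti-γH2AX (1:1000, overnight), GAPDH loading control, HRP secondary. Chemiluminescence imaged by CCD.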
# NCI-H23 = assay: Cytotoxicity against human NCI-H23 cells assessed as cell growth at 0.005 uM by SRB assay; assay type: functional; details: read-out: Activity
# SK-MEL-5 [3] = assay: Cytotoxicity against human SK-MEL-5 cells assessed as cell growth at 50 uM by SRB assay; assay type: functional; details: read-out: Activity
# SF-539 = assay: Cytotoxicity against human SF539 cells by SRB assay; assay type: functional
# Outline: (§1)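 NCI-60 panel screen; 5-dose testing giving GI50 per cell line, plus a single 10 µM one-dose test. Method details not given beyond the NCI screen.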
# MOLT-4 [4] = assay: Cytotoxicity against human MOLT4 cells by SRB assay; assay type: functional; outline: as §1
# T47D [5] = assay: Cytotoxicity against human T47D cells assessed as cell growth at 0.5 uM by SRB assay; assay type: functional; details: read-out: Activity
# OVCAR-5 [6] = assay: Cytotoxicity against human OVCAR5 cells assessed as cell growth at 0.005 uM by SRB assay; assay type: functional; details: read-out: Activity
# SNB-19 = assay: Cytotoxicity against human SNB19 cells assessed as cell growth at 0.05 uM by SRB assay; assay type: functional; details: read-out: Activity
# [7] = molecular target: DNA topoisomerase 2-alpha (Homo sapiens) (UniProt P11388); assay: Inhibition of full-length human recombinant topoisomerase 2-alpha mediated relaxation and cleavage of supercoiled pBR322 plasmid DNA to linear DNA by ethidium bromide staining based gel electrophoresis assay
# Chain of DNA topoisomerase 2-alpha (Homo sapiens) (P11388 whole entry): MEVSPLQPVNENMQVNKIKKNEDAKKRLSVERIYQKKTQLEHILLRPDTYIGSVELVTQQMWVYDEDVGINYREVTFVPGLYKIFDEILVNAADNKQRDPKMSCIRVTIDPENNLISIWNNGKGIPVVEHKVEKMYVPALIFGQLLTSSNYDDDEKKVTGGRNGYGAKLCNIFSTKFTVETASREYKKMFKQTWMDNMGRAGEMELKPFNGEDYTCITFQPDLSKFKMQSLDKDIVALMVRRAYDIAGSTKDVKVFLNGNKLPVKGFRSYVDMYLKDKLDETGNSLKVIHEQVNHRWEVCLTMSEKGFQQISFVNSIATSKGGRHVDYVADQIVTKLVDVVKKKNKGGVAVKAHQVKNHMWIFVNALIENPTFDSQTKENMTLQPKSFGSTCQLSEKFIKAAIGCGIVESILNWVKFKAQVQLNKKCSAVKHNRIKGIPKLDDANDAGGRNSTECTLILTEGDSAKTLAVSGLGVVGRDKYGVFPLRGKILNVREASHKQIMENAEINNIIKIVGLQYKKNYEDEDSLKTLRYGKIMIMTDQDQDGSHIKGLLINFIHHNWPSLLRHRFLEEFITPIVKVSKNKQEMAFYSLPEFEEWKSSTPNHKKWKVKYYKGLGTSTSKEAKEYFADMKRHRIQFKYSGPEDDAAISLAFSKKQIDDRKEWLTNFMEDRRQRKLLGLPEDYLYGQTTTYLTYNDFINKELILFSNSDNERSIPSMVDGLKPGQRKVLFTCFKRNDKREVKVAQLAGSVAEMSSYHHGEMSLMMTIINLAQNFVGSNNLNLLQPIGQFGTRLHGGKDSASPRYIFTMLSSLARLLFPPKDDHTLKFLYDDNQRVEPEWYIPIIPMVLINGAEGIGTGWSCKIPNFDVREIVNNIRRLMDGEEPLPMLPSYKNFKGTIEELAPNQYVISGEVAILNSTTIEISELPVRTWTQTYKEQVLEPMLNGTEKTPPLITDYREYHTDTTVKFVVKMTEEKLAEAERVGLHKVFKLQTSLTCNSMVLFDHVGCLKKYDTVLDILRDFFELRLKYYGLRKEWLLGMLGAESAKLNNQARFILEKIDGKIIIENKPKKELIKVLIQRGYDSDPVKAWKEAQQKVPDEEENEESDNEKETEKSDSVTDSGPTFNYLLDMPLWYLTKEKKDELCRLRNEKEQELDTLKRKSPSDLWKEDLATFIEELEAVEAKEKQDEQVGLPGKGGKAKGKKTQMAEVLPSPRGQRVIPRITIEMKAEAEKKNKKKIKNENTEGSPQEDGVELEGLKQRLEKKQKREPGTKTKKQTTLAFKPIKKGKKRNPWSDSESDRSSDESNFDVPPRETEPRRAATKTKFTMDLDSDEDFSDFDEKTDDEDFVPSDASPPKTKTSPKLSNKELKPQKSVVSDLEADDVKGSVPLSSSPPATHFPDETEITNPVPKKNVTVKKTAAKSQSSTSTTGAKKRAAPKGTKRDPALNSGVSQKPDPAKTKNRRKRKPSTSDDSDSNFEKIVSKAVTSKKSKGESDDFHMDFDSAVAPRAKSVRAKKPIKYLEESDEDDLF
# Outline: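 Recombinant full-length human topoisomerase IIα with supercoiled pBR322 DNA at 37 °C. Components mixed on ice before drug addition. Complexes trapped with SDS; products run on ethidium bromide gels. Linear DNA identified against a HindIII-linearized marker; repeated on three days.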
# NCI-H460 = assay: Cytotoxicity against human NCI-H460 cells assessed as cell growth at 5 uM by SRB assay; assay type: functional; details: read-out: Activity
# 786-0 = assay: Cytotoxicity against human 786-0 cells assessed as cell growth at 50 uM by SRB assay; assay type: functional; details: read-out: Activity
# UACC-257 [8] = assay: Cytotoxicity against human UACC257 cells assessed as cell growth at 0.005 uM by SRB assay; assay type: functional; details: read-out: Activity
# [9] = Cytotoxicity against human Hs578T cells assessed as cell growth at 0.05 uM by SRB assay; assay type: functional; details: Hs-578T, read-out: Activity
# Outline: (§2)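 Measured in the NCI-60 human tumour cell line panel using five-dose testing. Growth was recorded at each dose for each cell line, and a GI50 was derived for each line.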
# CAKI-1 [10] = assay: Cytotoxicity against human Caki1 cells assessed as cell growth at 0.05 uM by SRB assay; assay type: functional; details: read-out: Activity
# SK-MEL-5 [11] = assay: Cytotoxicity against human SK-MEL-5 cells assessed as cell growth at 0.005 uM by SRB assay; assay type: functional; details: read-out: Activity
# DU-145 [12] = assay: Cytotoxicity against human DU145 cells assessed as cell growth at 5 uM by SRB assay; assay type: functional; details: read-out: Activity; outline: as §2
# HCC 2998 [13] = assay: Cytotoxicity against human HCC2998 cells assessed as cell growth at 5 uM by SRB assay; assay type: functional; details: read-out: Activity; outline: as §2
# ACHN = assay: Cytotoxicity against human ACHN cells assessed as cell growth at 5 uM by SRB assay; assay type: functional; details: read-out: Activity
# DU-145 [14] = assay: Cytotoxicity against human DU145 cells assessed as cell growth at 0.005 uM by SRB assay; assay type: functional; details: read-out: Activity
# CAKI-1 [15] = assay: Cytotoxicity against human Caki1 cells assessed as cell growth at 0.5 uM by SRB assay; assay type: functional; details: read-out: Activity
# [16] = Cytotoxicity against human NCI-ADR-RES cells assessed as cell growth at 0.05 uM by SRB assay; assay type: functional; details: read-out: Activity
# T47D [17] = assay: Cytotoxicity against human T47D cells assessed as cell growth at 0.005 uM by SRB assay; assay type: functional; details: read-out: Activity
# SR = assay: Cytotoxicity against human SR cells by SRB assay; assay type: functional; outline: as §1
# OVCAR-5 [18] = assay: Cytotoxicity against human OVCAR5 cells assessed as cell growth at 5 uM by SRB assay; assay type: functional; details: read-out: Activity
# OVCAR-3 = assay: Cytotoxicity against human OVCAR3 cells assessed as cell growth at 50 uM by SRB assay; assay type: functional; details: read-out: Activity
# MDA-MB-231 [19] = assay: Cytotoxicity against human MDA-MB-231/ATCC cells assessed as cell growth at 5 uM by SRB assay; assay type: functional; details: read-out: Activity
# SN12C = assay: Cytotoxicity against human SN12C cells assessed as cell growth at 0.005 uM by SRB assay; assay type: functional; details: read-out: Activity
# MDA-MB-231 [20] = assay: Cytotoxicity against human MDA-MB-231/ATCC cells assessed as cell growth at 0.005 uM by SRB assay; assay type: functional; details: read-out: Activity
# HOP-92 = assay: Cytotoxicity against human HOP92 cells assessed as cell growth at 0.005 uM by SRB assay; assay type: functional; details: read-out: Activity; outline: as §2
# RXF 393 = assay: Cytotoxicity against human RXF393 cells assessed as cell growth at 0.005 uM by SRB assay; assay type: functional; details: read-out: Activity
# UACC-62 = assay: Cytotoxicity against human UACC62 cells by SRB assay; assay type: functional; outline: as §1
# HCC 2998 [21] = assay: Cytotoxicity against human HCC2998 cells assessed as cell growth at 0.005 uM by SRB assay; assay type: functional; details: read-out: Activity; outline: as §2
# SNB-75 = assay: Cytotoxicity against human SNB75 cells assessed as cell growth at 0.05 uM by SRB assay; assay type: functional; details: read-out: Activity
# NCI-H322M = assay: Cytotoxicity against human NCI-H322M cells by SRB assay; assay type: functional; outline: as §1
# [22] = read-out: LC50 (the source's name)
# [23] = read-out: pLC50 (the source's name) (converted)
structure (smiles),measurement,setting,value
COc1cc([C@@H]2c3cc4c(cc3[C@@H](NC(=O)CN3CCN(CCCCCCN5CCN(CC(=O)N[C@@H]6c7cc8c(cc7[C@@H](c7cc(OC)c(O)c(OC)c7)[C@H]7C(=O)OC[C@@H]76)OCO8)CC5)CC3)[C@H]3COC(=O)[C@H]23)OCO4)cc(OC)c1O,growth at 50 µM,A549,-37%
same,growth at 0.05 µM,MOLT-4 [1],105%
same,growth at 0.5 µM,BT-549,62%
same,growth at 0.5 µM,UACC-257 [2],108%
same,growth at 5 µM,LOX IMVI,23%
same,Activity,K562,Active
same,growth at 0.005 µM,NCI-H23,102%
same,growth at 50 µM,SK-MEL-5 [3],9%
same,GI50,SF-539; read-out: GI50,0.898 µM
same,CC50,SF-539; [22],> 50 µM
same,TGI,SF-539; read-out: TGI,3.57 µM
same,GI50,SF-539; read-out: pGI50 (converted),0.891 µM
same,CC50,SF-539; [23],> 50.1 µM
same,TGI,SF-539; read-out: pTGI (converted),3.55 µM
same,GI50,MOLT-4 [4]; read-out: GI50,0.233 µM
same,CC50,MOLT-4 [4]; [22],> 50 µM
same,TGI,MOLT-4 [4]; read-out: TGI,> 50 µM
same,GI50,MOLT-4 [4]; read-out: pGI50 (converted),0.234 µM
same,CC50,MOLT-4 [4]; [23],> 50.1 µM
same,TGI,MOLT-4 [4]; read-out: pTGI (converted),> 50.1 µM
same,growth at 0.5 µM,T47D [5],79%
same,growth at 0.005 µM,OVCAR-5 [6],93%
same,growth at 0.05 µM,SNB-19,95%
same,Effect on topoisomerase 2-alpha DNA cleavage (qualitative),[7],Dose-dependent effect
same,growth at 5 µM,NCI-H460,11%
same,growth at 50 µM,786-0,-10%
same,growth at 0.005 µM,UACC-257 [8],99%
same,growth at 0.05 µM,[9],90%
same,growth at 0.05 µM,CAKI-1 [10],93%
same,growth at 0.005 µM,SK-MEL-5 [11],97%
same,growth at 5 µM,DU-145 [12],14%
same,growth at 5 µM,HCC 2998 [13],73%
same,growth at 5 µM,ACHN,73%
same,growth at 0.005 µM,DU-145 [14],102%
same,growth at 0.5 µM,CAKI-1 [15],88%
same,growth at 0.05 µM,[16],103%
same,growth at 0.005 µM,T47D [17],97%
same,GI50,SR; read-out: GI50,0.106 µM
same,CC50,SR; [22],> 50 µM
same,TGI,SR; read-out: TGI,> 50 µM
same,GI50,SR; read-out: pGI50 (converted),0.105 µM
same,CC50,SR; [23],> 50.1 µM
same,TGI,SR; read-out: pTGI (converted),> 50.1 µM
same,growth at 5 µM,OVCAR-5 [18],58%
same,growth at 50 µM,OVCAR-3,11%
same,growth at 5 µM,MDA-MB-231 [19],79%
same,growth at 0.005 µM,SN12C,96%
same,growth at 0.005 µM,MDA-MB-231 [20],103%
same,growth at 0.005 µM,HOP-92,88%
same,growth at 0.005 µM,RXF 393,99%
same,GI50,UACC-62; read-out: GI50,1.55 µM
same,CC50,UACC-62; [22],> 50 µM
same,TGI,UACC-62; read-out: TGI,35.7 µM
same,GI50,UACC-62; read-out: pGI50 (converted),1.55 µM
same,CC50,UACC-62; [23],> 50.1 µM
same,TGI,UACC-62; read-out: pTGI (converted),35.5 µM
same,growth at 0.005 µM,HCC 2998 [21],104%
same,growth at 0.05 µM,SNB-75,77%
same,GI50,NCI-H322M; read-out: GI50,30.7 µM
same,CC50,NCI-H322M; [22],> 50 µM
same,TGI,NCI-H322M; read-out: TGI,> 50 µM
same,GI50,NCI-H322M; read-out: pGI50 (converted),30.9 µM
same,CC50,NCI-H322M; [23],> 50.1 µM
same,TGI,NCI-H322M; read-out: pTGI (converted),> 50.1 µM
